ARFGAP1 inhibitor: inhibits rat ARF GTPase activating protein 1; inhibition, % at 16.5 µM; AID 651572; actives 0.26% (n = 360,000); Arfgap1-stimulated ARF1 GTP hydrolysis, GDP FP detection; Q62848;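 active = inhibition above a per-plate limit, mean inhibition of low control wells plus 3 SD, cut at about 25% in these data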;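 also: 0% = DMSO wells with enzyme and 100% = wells lacking Arfgap1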
Target sequence (Q62848 1-136 limits assumed): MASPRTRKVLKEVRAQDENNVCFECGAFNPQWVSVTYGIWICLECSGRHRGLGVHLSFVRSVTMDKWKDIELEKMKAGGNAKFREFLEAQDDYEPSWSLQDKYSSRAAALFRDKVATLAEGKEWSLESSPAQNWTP
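Assay system: purified rat His6-Arfgap1 residues 1-136 (GAP domain); Reagent: human Δ17 ARF1 bound to GTP; Dosing: 16.5 µM single point, 1.26% DMSO; Times: GTP hydrolysis reaction 2 h at 25 °C; Signal: FP, GDP Alexa 633 tracer displaced from anti-GDP antibody, 620/688 nm; Measure: % inhibition from polarization.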
Calb FLC: C. albicans growth modulation with fluconazole; actives 0.57% (n = 300,000); C. albicans CaCi-2 + fluconazole, Alamar Blue growth, 48 h; growth inhibition, % (concentration not given with the values); AID 1979;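 active = growth inhibition above about 58% in most replicates, limit read from the data, passing the limit was not always enough; inconclusive = exactly half the replicates above a set limit; inactive = most replicates below a set limit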;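 also: all wells also contain fluconazole at 8 µg/ml as a sub-toxic cotreatment; 0% = median of DMSO wells and 100% = median of geldanamycin control wells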
IMP-1 inh-1: inhibitors of Pseudomonas aeruginosa IMP-1 metallo-beta-lactamase. actives 0.45% (n = 290,000). purified IMP-1, nitrocefin hydrolysis, epi-absorbance fluorescence. inhibition, % at 5.6 µM;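 active = inhibition above the mean plus 3 SD of all compounds in the same screening run, cut at about 4.5% in these data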;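 also: 0% = IMP-1 with DMSO and 100% = DMSO wells lacking enzyme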
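System: purified IMP-1 / Input: IMP-1 dispensed at 0.2 nM / Medium: 50 mM HEPES pH 7.1, 50 µM ZnSO4, 0.05% Brij 35 / Timing: 15 min enzyme–compound preincubation, then 25 min nitrocefin reaction, 25 °C / Technique: plate fluorescence quenching by hydrolysis product, ex 480/em 530 nm / Repeats: singlicate testing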
VIM-2 inh: blocks Pseudomonas aeruginosa VIM-2 metallo-beta-lactamase | purified VIM-2, nitrocefin hydrolysis, epi-absorbance fluorescence | inhibition, % at 5.6 µM | actives 0.89% (n = 290,000) | AID 1527;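 active = inhibition above the mean of all tested compounds plus 3 SD, cutoff set per screening run, cut at about 7.5% in these data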;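 also: red hydrolysis product quenches plate fluorescence so inhibitors raise well fluorescence; 0% = enzyme with DMSO and 100% = DMSO without enzyme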
ASAP1 GAP inh: ASAP1 ArfGAP inhibition | Q9ULH1 | ASAP1-stimulated ARF1 GTP hydrolysis, GDP FP detection | inhibition, % at 16.5 µM | actives 0.19% (n = 360,000) | AID 624377; in the data active = inhibition above about 25%;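 also: 0% = vehicle with enzyme and substrate and 100% = no enzyme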
PHOSPHO1 block: PHOSPHO1 (human) inhibition; inhibition, % at 13.3 µM; recombinant PHOSPHO1, absorbance phosphatase assay; actives 1.1% (n = 290,000); in the data active = inhibition above about 60%
Target sequence (Q8TCT1 whole entry, looked up): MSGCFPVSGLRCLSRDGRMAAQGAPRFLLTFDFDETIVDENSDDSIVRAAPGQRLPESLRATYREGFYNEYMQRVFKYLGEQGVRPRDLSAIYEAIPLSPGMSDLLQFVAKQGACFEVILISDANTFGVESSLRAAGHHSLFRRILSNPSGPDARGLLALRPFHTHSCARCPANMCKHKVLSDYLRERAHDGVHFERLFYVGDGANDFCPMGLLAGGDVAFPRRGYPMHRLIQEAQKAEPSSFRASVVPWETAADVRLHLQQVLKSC
IMP-1 inh-2: selectivity counter-screen for VIM-2 inhibitors: IMP-1 metallo-beta-lactamase inhibitors | purified IMP-1, nitrocefin hydrolysis, epi-absorbance fluorescence | inhibition, % at 5.6 µM | 1,300 tested, under 10 active | AID 1856 | shares compounds with VIM-2 inh; call rule not given here;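 also: 0% = enzyme with vehicle and 100% = vehicle without enzyme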
VIM-2 FRET inh: counter-screen for VIM-2 inhibitors: epi-absorbance artifacts via FRET | shares compounds with VIM-2 inh | purified VIM-2, CCF2 FRET substrate hydrolysis | inhibition, % at 5.6 µM | actives 23% (n = 1,300) | AID 1857;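 active = inhibition above the mean of all tested compounds plus 3 SD, cut at about 19% in these data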;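 also: 0% = VIM-2 plus DMSO and 100% = no enzyme wells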
TEM-1 inh: TEM-1 inhibition, counter-screen for VIM-2 inhibitors; AID 1866; inhibition, % at 5.6 µM; Purified TEM-1, nitrocefin hydrolysis, epi-absorbance fluorescence; shares compounds with VIM-2 inh; actives 3% (n = 1,300);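 active = inhibition above that campaign's mean inhibition plus 3 SD, cut at about 0.46% in these data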;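 also: 0% = TEM-1 with DMSO and 100% = TEM-1 with 100 µM potassium clavulanate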
Target sequence (P62593 whole entry, looked up): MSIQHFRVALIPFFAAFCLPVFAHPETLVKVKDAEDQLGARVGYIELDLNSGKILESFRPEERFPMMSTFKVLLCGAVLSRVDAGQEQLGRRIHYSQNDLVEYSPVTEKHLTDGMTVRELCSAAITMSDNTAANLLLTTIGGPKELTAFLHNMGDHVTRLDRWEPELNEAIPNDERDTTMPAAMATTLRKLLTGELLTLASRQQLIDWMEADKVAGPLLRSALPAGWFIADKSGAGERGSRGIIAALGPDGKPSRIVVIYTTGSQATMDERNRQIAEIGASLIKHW
VIM-2 inh conf: confirmation of P. aeruginosa VIM-2 metallo-beta-lactamase inhibitors; shares compounds with VIM-2 inh; purified VIM-2, nitrocefin hydrolysis, epi-absorbance; inhibition, % at 5.6 µM; actives 96% (n = 1,300);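 active = inhibition of the VIM-2 beta-lactamase enzyme above about 11% from the earlier first-round screen, limit read from the data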;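 also: 0% = VIM-2 with DMSO and 100% = buffer wells without enzyme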
* = called active by the depositor. Most compounds without a hit are left out; they make up all but 2.6% or so of the library.

Screening CNC(=O)CSc1nnc(NC(=O)C2CC(=O)N(c3ccccc3OC)C2)s1 (configuration not stated) returned ARFGAP1 inhibitor 5.9, Calb FLC -6.5, IMP-1 inh-1 -2.8, VIM-2 inh 32.8*, ASAP1 GAP inh -12.8, PHOSPHO1 block 37.6, IMP-1 inh-2 -3.6, VIM-2 FRET inh -0.5, TEM-1 inh -4.0 and VIM-2 inh conf -0.5.
For CN1CCN(C(=O)CCCOc2cc(=O)n(C)c3ccccc23)CC1 the results were ARFGAP1 inhibitor 4.3, Calb FLC -7.6, IMP-1 inh-1 -2.9, VIM-2 inh 18.4*, ASAP1 GAP inh -4.9, PHOSPHO1 block -6.0, IMP-1 inh-2 -2.7, VIM-2 FRET inh -1.8, TEM-1 inh -5.2 and VIM-2 inh conf 38.5*.
For Nc1ccccc1-c1nnc(SCc2ccccc2Cl)[nH]c1=O the results were ARFGAP1 inhibitor -3.5, Calb FLC 10.6, IMP-1 inh-1 -3.4, VIM-2 inh -1.7, ASAP1 GAP inh -7.5 and PHOSPHO1 block 12.5.
COC(=O)c1ccc(-c2ccc(C(=O)N3CCCN(C)CC3)cc2)cc1 was read as IMP-1 inh-1 -4.3, VIM-2 inh 13.4*, PHOSPHO1 block -2.9, IMP-1 inh-2 -3.9, VIM-2 FRET inh 29.7*, TEM-1 inh -6.5 and VIM-2 inh conf 21.1*.
CCc1cc2c(CN3CCN(C)CC3)cc(=O)oc2cc1O was read as ARFGAP1 inhibitor 2.9, Calb FLC -17.3, IMP-1 inh-1 1.1, VIM-2 inh 16.3*, ASAP1 GAP inh -6.4, PHOSPHO1 block -8.4, IMP-1 inh-2 -1.4, VIM-2 FRET inh -16.4, TEM-1 inh 1.1* and VIM-2 inh conf 31.3*.
Screening O=C(CSc1nnc(NC(=O)c2cccc(F)c2)s1)NCC1CCCO1 (configuration not stated) returned ARFGAP1 inhibitor 6.0, Calb FLC 0.9, IMP-1 inh-1 -0.5, VIM-2 inh 16.6*, ASAP1 GAP inh 8.5, PHOSPHO1 block 37.0, IMP-1 inh-2 -2.5, VIM-2 FRET inh 25.8*, TEM-1 inh -4.7 and VIM-2 inh conf 14.8*.
For COc1ccc(C(=S)N2CCN(c3ccccc3Cl)CC2)cc1OC the results were ARFGAP1 inhibitor -7.6, Calb FLC 0.5, IMP-1 inh-1 -0.7, VIM-2 inh 0.4, ASAP1 GAP inh -0.1 and PHOSPHO1 block -54.5.
CCCN1CCCCC(NC(=O)c2ccc3ccccc3c2)C1=O (configuration not stated) was read as ARFGAP1 inhibitor 9.8 and ASAP1 GAP inh 5.0.
`CN(C)CC(C)(C)CNS(=O)(=O)c1ccc(Cl)cc1` gave ARFGAP1 inhibitor -1.7, Calb FLC 13.8, IMP-1 inh-1 -0.6, VIM-2 inh 1.1, ASAP1 GAP inh -3.0 and PHOSPHO1 block -2.4.
Screening O=C(NCc1nnc2c3ccccc3c(-c3ccccc3)nn12)c1ccccc1Cl returned ARFGAP1 inhibitor 3.3, Calb FLC 43.8, IMP-1 inh-1 0.2, VIM-2 inh 16.9*, ASAP1 GAP inh -5.8, PHOSPHO1 block 4.2, IMP-1 inh-2 -2.5, VIM-2 FRET inh -4.5, TEM-1 inh -4.4 and VIM-2 inh conf 27.3*.
For COc1cc(-c2nc3ccc(N4CCN(C)CC4)cc3[nH]2)cc(OC)c1OC the results were ARFGAP1 inhibitor 17.3, Calb FLC 0.6, IMP-1 inh-1 2.3, VIM-2 inh 12.6*, ASAP1 GAP inh 5.6, PHOSPHO1 block 28.5, IMP-1 inh-2 -3.5, VIM-2 FRET inh 0.0, TEM-1 inh -7.6 and VIM-2 inh conf 25.9*.
For Cc1cc(=O)oc2c3c(cc(OCC(=O)N4CCC[C@H]4C(=O)O)c12)OC(C)(C)CC3 the results were ARFGAP1 inhibitor 11.0, Calb FLC 8.9, IMP-1 inh-1 -2.1, VIM-2 inh 25.5*, ASAP1 GAP inh 17.0, PHOSPHO1 block 7.9, IMP-1 inh-2 -2.9, VIM-2 FRET inh 46.3*, TEM-1 inh -3.3 and VIM-2 inh conf 29.3*.
For CCCCCNC(=O)C(CCc1ccccc1)n1c(=O)c(-c2ccccc2)nc2ccccc21 (configuration not stated) the results were ARFGAP1 inhibitor -9.1 and ASAP1 GAP inh -0.9.
Cc1ccccc1-c1ccc2c(c1)[C@@H]1C[C@H](N(C)C(=O)Nc3ccccc3)[C@H]([C@H](C)O)CN1CC2 was read as ARFGAP1 inhibitor -1.5 and ASAP1 GAP inh -4.1.
Screening CCOCCC(=O)Nc1ccc2c(c1)c(=O)n(C)n2C/C=C/c1ccccc1 returned ARFGAP1 inhibitor 5.7 and ASAP1 GAP inh 7.8.
For COc1ccc2ccccc2c1C(O)c1nccn1C (configuration not stated) the results were ARFGAP1 inhibitor -7.1, Calb FLC -21.1, IMP-1 inh-1 0.5, VIM-2 inh 12.6*, ASAP1 GAP inh 9.9, PHOSPHO1 block -1.5, IMP-1 inh-2 -0.4, VIM-2 FRET inh -1.6, TEM-1 inh -1.3 and VIM-2 inh conf 11.2*.
`COC(=O)c1ccc(-n2c(C)cc(C(=O)CCl)c2C)cc1` gave ARFGAP1 inhibitor 0.3, Calb FLC -31.5, IMP-1 inh-1 -3.2, VIM-2 inh -1.1, ASAP1 GAP inh -7.3 and PHOSPHO1 block -10.2.
For CCCCn1c(-c2cccnc2)n[nH]c1=S the results were ARFGAP1 inhibitor 6.1, Calb FLC 2.7, IMP-1 inh-1 -4.9, VIM-2 inh 20.4*, ASAP1 GAP inh 2.8, PHOSPHO1 block -9.7, IMP-1 inh-2 -2.7, VIM-2 FRET inh 32.5*, TEM-1 inh -6.8 and VIM-2 inh conf 21.7*.
Screening C=C1CSc2nc(=O)c3c4c(sc3n21)CCCC4 returned ARFGAP1 inhibitor -4.3, Calb FLC -17.5, IMP-1 inh-1 -1.8, VIM-2 inh 13.6*, ASAP1 GAP inh -6.6, PHOSPHO1 block -1.3, IMP-1 inh-2 -2.9, VIM-2 FRET inh -1.1, TEM-1 inh -7.1 and VIM-2 inh conf 32.7*.
For CCN1CCN(C(=O)CSc2nc3c(c(=O)n(C)c(=O)n3C)n2C)CC1 the results were ARFGAP1 inhibitor -12.7, Calb FLC -16.6, IMP-1 inh-1 -1.3, VIM-2 inh 75.7*, ASAP1 GAP inh -8.8, PHOSPHO1 block 9.6, IMP-1 inh-2 -2.2, VIM-2 FRET inh 2.1, TEM-1 inh -3.7 and VIM-2 inh conf 84.9*.

Source: PubChem (several laboratories)
